Compound activity from PubChem.
An excerpt weighted towards active compounds, which were near 2.3% of everything screened.
mABHD4 FP: ABHD4 inhibitors, primary screen, biochemical, fluorescence polarization, mouse. inhibition, % at 8.92 µM. purified mABHD4, FP-Rh probe fluorescence polarization. (Lyso)-N-acylphosphatidylethanolamine lipase (Mus musculus), Q8VD66. 0.54% of 370,000 active;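 active = inhibition exceeding the mean over every tested compound plus 3 SD, cut at about 30% in these data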;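 note: 0% = plate median of compound wells and 100% = S159A mutant with DMSO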
Target sequence (Q8VD66 whole entry, looked up): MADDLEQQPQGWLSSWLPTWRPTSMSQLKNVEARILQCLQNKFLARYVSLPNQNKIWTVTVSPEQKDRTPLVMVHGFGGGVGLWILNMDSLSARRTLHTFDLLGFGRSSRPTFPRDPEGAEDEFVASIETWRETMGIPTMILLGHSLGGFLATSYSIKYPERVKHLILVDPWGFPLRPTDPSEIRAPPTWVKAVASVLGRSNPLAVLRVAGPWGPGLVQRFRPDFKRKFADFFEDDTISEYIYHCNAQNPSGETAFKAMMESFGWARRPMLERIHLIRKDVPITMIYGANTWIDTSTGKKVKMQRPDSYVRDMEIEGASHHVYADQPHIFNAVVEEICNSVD
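Assay system: mABHD4 protein; medium: HEPES pH 7.0, NaCl, Pluronic buffer; dosing: 8.92 µM, single dose; schedule: 45 min + 60 min at 25 °C; signal: FP readout, ex 525 nm / em 598 nm; read-out: normalized percent inhibition of probe labeling; repeats: single replicate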
HTRA1 inh: HTRA1 serine protease inhibitors, primary screen, biochemical, fluorescence polarization, HTS | Q92743 | recombinant HTRA1, FP-rhodamine activity-based probe | inhibition, % at 5.96 µM | 0.5% of 340,000 active; in the data active = inhibition above about 36%;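 note: 0% = enzyme with DMSO and 100% = wells lacking enzyme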
pPAFAH inh: pPAFAH enzyme inhibitors, primary screen, biochemical, fluorescence polarization, human; Platelet-activating factor acetylhydrolase (Homo sapiens), Q13093; recombinant pPAFAH, FP-rhodamine probe fluorescence polarization; inhibition, % at 3.39 µM; 1.5% of 330,000 active;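 active = inhibition above the mean inhibition across the screen plus 3 SD, cut at about 25% in these data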;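 note: inhibitors block binding of the rhodamine activity-based probe so polarization drops; 0% = enzyme with DMSO and 100% = wells lacking pPAFAH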
TCR CD3 inh: inhibitors of human TCR-CD3 interaction, primary screen, biochemical, fluorescence, TAMRA-labeled TCR probe. T-cell receptor (TCR). inhibition, % at 9.4 µM. 0.37% of 360,000 active. AID 651800, 2012;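 note: recombinant mutant TCR 2C K166C tagged with TAMRA read by polarization; 0% = receptor in buffer alone and 100% = receptor with positive control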
SIAE primary: human SIAE inhibitors, primary screen, biochemical, fluorescence polarization, FP-Rh probe, 1536-well HTS. Sialate O-acetylesterase (Homo sapiens), Q9HAT2. SIAE FP-Rh probe binding. inhibition, % at 9.66 µM. 0.69% of 370,000 active. AID 1053197, 2014;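 active = inhibition above a cutoff: mean of compounds within the control limits plus 3 SD of those, cut at about 17% in these data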;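 note: 0% = plate median of compound wells and 100% = probe without SIAE protein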
BSA TAMRA ctr: compounds interfering with TAMRA-BSA probe, counter-screen for TCR-CD3 interaction inhibitor project, biochemical, fluorescence, TAMRA-labeled BSA. TAMRA-labeled BSA probe fluorescence counterscreen. AID 652035, 2013. shares compounds with TCR CD3 inh. 10% of 1,200 active. inhibition, % at 9.4 µM; in the data active = inhibition above about 23%;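 note: 0% = buffer low control and 100% = reference high control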
TCR-CD3 conf: TCR-CD3 interaction inhibitors, retest, confirmation, biochemical, fluorescence, TAMRA-labeled TCR probe; shares compounds with TCR CD3 inh; TAMRA-labeled TCR probe fluorescence binding assay; inhibition, % at 9.4 µM; 48% of 1,200 active; AID 652036, 2013
mABHD4 conf: ABHD4 inhibitors, retest, confirmation, biochemical, fluorescence polarization, mouse; shares compounds with mABHD4 FP; purified mABHD4, FP-Rh probe fluorescence polarization; inhibition, % at 8.92 µM; 55% of 1,800 active; AID 720658, 2013;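 active = mean inhibition across replicates above the hit cutoff set in the primary screen, cut at about 30% in these data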;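 note: 0% = wild-type ABHD4 with DMSO and 100% = catalytically dead S159A mutant with DMSO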
SIAE confirm: human SIAE inhibitors, retest, confirmation, biochemical, fluorescence polarization, FP-Rh probe, triplicate; shares compounds with SIAE primary; SIAE FP-Rh activity-based probe; inhibition, % at 9.66 µM; 13% of 2,300 active; AID 1117263, 2014;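 active = mean inhibition of the replicates above the hit cutoff set in the primary screen, cut at about 17% in these data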;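 note: 0% = SIAE with DMSO and probe and 100% = probe without SIAE; inhibitors lower polarization as more probe stays unbound to SIAE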
Numbers without * were called inactive; x = no result given. Cut-off read from the data, not from the text of the source, unless noted: active = inhibition above about 19%; inactive = the rest.

SMILES	mABHD4 FP	HTRA1 inh	pPAFAH inh	TCR CD3 inh	SIAE primary	BSA TAMRA ctr	TCR-CD3 conf	mABHD4 conf	SIAE confirm
Cc1ccc(NS(=O)(=O)c2ccc(N/N=C/c3ccncc3)c([N+](=O)[O-])c2)c(C)c1	-2.0	0.6	23.6	8.5	-5.3	x	x	x	x
O=C(CCc1ccc(S(=O)(=O)N2CCOCC2)cc1)N/N=C/c1ccc(O)c(O)c1O	21.5	10.4	27.8*	28.4*	27.9*	-1.6	25.3*	x	14.7
N#Cc1ccc(-c2nc3c4ccccc4ccn3c2CC2CCCCC2)cc1	-3.1	x	x	5.8	-2.3	x	x	x	x
Cc1ccc(NC(=O)c2ccccc2)cc1C	8.5	-12.0	-4.2	6.8	-0.4	x	x	x	x
CNC(=S)N/N=C/c1cc(Br)cc(Br)c1O	30.7*	34.4	4.0	40.4*	6.7	-12.1	36.2*	27.4	x
C[C@](N)(Cc1ccc(O)c(O)c1)C(=O)O	26.1	12.1	x	22.0*	18.2*	-4.7	2.1	x	6.8
C#CCN1CC(N(C)CCOC(=O)CSc2ccccc2)CS1(=O)=O (stereo not drawn)	1.1	x	x	x	-3.1	x	x	x	x
c1cc(-c2ccoc2)n2ccnc2c1	50.0*	x	x	24.8*	15.4	19.0	16.0	13.6	x
CCn1c(CSc2nnc(-c3ccncc3)n2CCOC)nc2cc(C(=O)O)ccc21	13.5	27.2	29.6*	31.6*	18.8*	160.3*	108.8*	x	38.2*
Nc1c(C(=O)N2CCOCC2)cnn1Cc1ccccc1	-0.1	x	x	x	3.3	x	x	x	x
CCOC(=O)C1CCCN(C(=O)C2COc3ccccc3O2)C1 (stereo not drawn)	45.1*	-4.4	x	28.2*	108.2*	-1.4	-4.9	-0.9	9.2
C=CCN=C1NC(c2cccc(F)c2)C(C(=O)OC)=C(C)N1Cc1cccc(C(F)(F)F)c1 (stereo not drawn)	7.0	x	x	1.7	0.1	x	x	x	x
O=C(NC1CCCC1)C(c1ccccc1)n1c(-c2cccc3ccccc23)nc2ccccc21 (stereo not drawn)	0.0	x	x	0.0	0.0	x	x	x	x
CCCC[C@@H]1C(=O)N2N=Cc3ccccc3[C@H]2N2N=Cc3ccccc3[C@@H]12	-4.6	x	x	x	12.1	x	x	x	x
CC(C)C1Nc2c(O)cc(Cl)c([N+](=O)[O-])c2C2C=CCC21 (stereo not drawn)	58.1*	32.5	x	19.8*	22.3*	-7.4	3.3	35.5*	3.6
CC(C)(C)SCCNS(=O)(=O)c1ccccc1	-3.1	-2.4	18.6	5.5	-2.2	x	x	x	x
O=C1CC(c2ccc3ccccc3c2)N=C2N(Cc3ccc4c(c3)OCO4)C/C(=C/c3ccccc3)N12 (stereo not drawn)	-16.1	x	x	x	-2.2	x	x	x	x
CS(=O)(=O)c1ccc(C(=O)Nc2nc(-c3ccco3)c(-c3ccco3)s2)cc1	39.7*	5.1	x	33.5*	46.7*	-5.9	3.5	-16.1	2.7
O=C(COC(=O)Cc1cccs1)Nc1ccc(OC(F)(F)F)cc1	107.6*	0.5	18.0	62.0*	133.1*	2.3	2.2	x	-2.6
Oc1ccc(/C=N/NC(=S)Nc2cccnc2)c(O)c1O	41.1*	36.1	x	82.7*	53.1*	-12.3	55.8*	68.0*	x
CN(CCC#N)c1ccc(/C=C(\C#N)c2ccccn2)cc1	89.0*	0.4	9.4	80.9*	-5.9	3.7	11.3	-6.7	x
Oc1ccccc1/C=N/c1c(-c2ccco2)nc2ccccn12	52.3*	29.5	9.4	19.7*	15.1	0.9	4.1	3.6	x
CCOC(=O)CNC(=O)N(C)[C@H]1C[C@H]2c3[nH]c4c(-c5cccc(C)c5)cccc4c3CCN2C(=O)[C@H]1[C@H](C)O	9.3	x	x	x	1.8	x	x	x	x
Cc1ccccc1-n1c(SCC(=O)c2cc(C)n(C)c2C)nnc1-c1cccnc1	x	-1.3	2.7	x	x	x	x	x	x
CCOc1cccc(-c2nnc(SCC(=O)Nc3ccc4c(c3)OCO4)n2N)c1	-2.1	x	x	x	-1.4	x	x	x	x
SMILES	mABHD4 FP	HTRA1 inh	pPAFAH inh	TCR CD3 inh	SIAE primary	BSA TAMRA ctr	TCR-CD3 conf	mABHD4 conf	SIAE confirm
Oc1ccc2ccccc2c1CNc1ccccc1	0.9	-2.2	x	7.3	5.1	x	x	x	x
O=C(CCC(=O)Nc1cccc(Cl)c1)N/N=C/c1cc([N+](=O)[O-])ccc1O	7.1	4.8	6.9	28.5*	17.7*	-1.8	40.9*	x	-4.2
Cc1cc2cc(CNC(=O)c3ccc(S(=O)(=O)N4CCCC4)cc3)ccc2n1C	38.8*	24.7	4.2	70.3*	25.9*	2.9	-0.3	11.1	x
O=C1NC(=O)C2(N1)C(=O)c1cccc3cccc2c13 (stereo not drawn)	77.6*	23.0	x	60.8*	5.2	37.2*	31.1*	16.5	x
COc1ccc(C(=O)OCC(=O)Nc2ncc([N+](=O)[O-])s2)cc1OC	38.0*	9.4	24.5	20.6*	-12.4	-19.1	7.6	24.7	x
COc1cc(/C=C2\C(=O)N(c3ccc(NC(C)=O)cc3)N=C2c2ccccc2)ccc1O	14.3	7.1	8.4	-11.4	13.7	x	x	x	x
CC1=NN(c2ccccc2)C(=O)C1C=Nc1ccc(N(C)C)cc1 (stereo not drawn)	38.6*	x	34.1*	23.0*	11.1	-2.1	0.8	2.0	x
CCOc1ccc(S(=O)(=O)NCCC(=O)N2CCN(c3ncccn3)CC2)cc1	0.9	-1.0	1.2	-2.1	-4.5	x	x	x	x
Nc1ccc(-c2c3ccc(=O)cc-3oc3cc(O)ccc23)cc1C(=O)O	30.2*	28.2	19.3	37.9*	13.2	49.2*	33.6*	39.7*	x
COC(=O)c1c(N)[nH]c(C(=O)c2ccccc2)c1-c1ccc(Br)cc1	2.4	x	x	5.0	0.2	x	x	x	x
O=C(N/N=C/c1ccoc1)c1ccccc1O	7.8	23.9	17.0	25.3*	19.2*	-18.8	14.7	x	15.7
COc1cc(C(=O)OCC(=O)N2CCCC2=O)cc(OC)c1C	44.6*	3.8	8.4	43.4*	17.1*	5.3	2.9	-7.9	-2.3
